In general, inhibition refers to how much of the control response was suppressed. Usually IC50 stands for the concentration needed to halve the response being measured. For orientation: Ki means a measure of affinity in units of concentration, obtained from inhibition or displacement.

Data set [1] addresses Plasmepsin II (Plasmodium falciparum) (UniProt P46925). Description: Inhibition of Plasmodium falciparum plasmepsin-2 expressed in Escherichia coli BL21 (DE3) at 1 uM after 1 to 2 hrs.
Data set [2] has as its target T1, Plasmepsin II (Plasmodium falciparum, UniProt P46925). The data set is described as follows: Competitive inhibition of Plasmodium falciparum plasmepsin-2 expressed in Escherichia coli BL21 (DE3) after 30 min by FRET assay. The procedure, abridged: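 Recombinant mature Plm II from inclusion bodies, refolded and activated in 0.1 M sodium citrate pH 4.7, stored in 20 mM Tris-HCl pH 8.5 with 0.25 M NaCl. FRET assay in NaOAc buffer pH 5.0 using 2.5 nM enzyme and 1 μM DABCYL-Glu-Arg-Nle-Phe-Leu-Ser-Phe-Pro-EDANS substrate. Inhibitor, enzyme and substrate incubated 30 min at 37 C; EDANS fluorescence read at excitation 336 nm.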

The target in data set [3] is Plasmepsin II (Plasmodium falciparum) (UniProt P46925). Description: Inhibition of Plasmodium falciparum plasmepsin-2 expressed in Escherichia coli BL21 (DE3) at 1 uM after 30 min by FRET assay.
Data set [4] has the same target. The data set is described as follows: Irreversible inhibition of Plasmodium falciparum plasmepsin-2 expressed in Escherichia coli BL21 (DE3) at 1 uM measured after overnight dialysis by spun column chromatography.
For data set [5] the target is unchanged. Description: Inhibition of Plasmodium falciparum plasmepsin-2 expressed in Escherichia coli BL21 (DE3) assessed as residual activity at 1 uM measured after overnight dialysis by spun column chromatography.
Another data set deals with Cathepsin D (Homo sapiens, UniProt P07339). Description: Inhibition of human cathepsin D after 30 mins by FRET assay.
A short description of data set [6]: Selectivity ratio of IC50 for human cathepsin D to IC50 for Plasmodium falciparum plasmepsin-2 expressed in Escherichia coli BL21 (DE3).
The test system of data set [7] is CHO. Description: Cytotoxicity against CHO cells at 10 uM after 24 hrs by MTS assay. To be noted: chinese hamster. The data set is classed as cell-based, Cricetulus griseus.
Data set [8] has as its system Plasmodium falciparum. Description: Antiplasmodial activity against Plasmodium falciparum 3D7 trophozoites infected in human erythrocytes assessed as [3H]hypoxanthine incorporation into nucleic acid after 30 hrs by beta-scintillation counting. In kind it is functional, organism-based.
The target in data set [9] is T1, Plasmepsin II. The data set is described as follows: Inhibition of Plasmodium falciparum plasmepsin-2.
In data set [10] the test system is Plasmodium falciparum. Description: Antiplasmodial activity against Plasmodium falciparum infected in human erythrocytes assessed as inhibition of parasite growth. The data set is classed as functional. The conditions noted are these: read-out: ED50 (the source's name).
A short description of data set [11]: Selectivity ratio of Ki for human cathepsin D to Ki for Plasmodium falciparum plasmepsin-2.
Data set [12] deals with CHO. Description: Cytotoxicity against CHO cells at 250 ug/mL after 24 hrs by MTS assay. The data set is classed as cell-based, Cricetulus griseus. To be noted: chinese hamster. (Tetrazolium dyes change colour on reduction, which living cells bring about.)
Data set [13] relates to CHO. The data set is described as follows: Cytotoxicity against CHO cells at 100 ug/mL after 24 hrs by MTS assay. In kind it is cell-based, Cricetulus griseus. To be noted: chinese hamster.
Data set [14] addresses T1, Plasmepsin II. The data set is described as follows: Inhibition of Plasmodium falciparum plasmepsin-2 expressed in Escherichia coli BL21 (DE3) after 40 min by Kitz-Wilson plot analysis.
Data set [15] has as its target Plasmepsin II (Plasmodium falciparum) (UniProt P46925). The data set is described as follows: Inhibition of Plasmodium falciparum plasmepsin-2 expressed in Escherichia coli BL21 (DE3) at compound to substrate ratio of 1:1 to 1: 5 after 2 hrs by FRET assay.
Data set [16] is described as follows: Selectivity ratio of Ki for human cathepsin D to Ki for Plasmodium falciparum recombinant plasmepsin-2.
Data set [17] relates to Plasmodium falciparum. Description: Antiplasmodial activity against Plasmodium falciparum assessed as inhibition of parasite growth at 20 uM. In kind it is functional.

Active and inactive are the calls of the source. The rule behind the calls is not given here.

T1 sequence (P46925 whole entry): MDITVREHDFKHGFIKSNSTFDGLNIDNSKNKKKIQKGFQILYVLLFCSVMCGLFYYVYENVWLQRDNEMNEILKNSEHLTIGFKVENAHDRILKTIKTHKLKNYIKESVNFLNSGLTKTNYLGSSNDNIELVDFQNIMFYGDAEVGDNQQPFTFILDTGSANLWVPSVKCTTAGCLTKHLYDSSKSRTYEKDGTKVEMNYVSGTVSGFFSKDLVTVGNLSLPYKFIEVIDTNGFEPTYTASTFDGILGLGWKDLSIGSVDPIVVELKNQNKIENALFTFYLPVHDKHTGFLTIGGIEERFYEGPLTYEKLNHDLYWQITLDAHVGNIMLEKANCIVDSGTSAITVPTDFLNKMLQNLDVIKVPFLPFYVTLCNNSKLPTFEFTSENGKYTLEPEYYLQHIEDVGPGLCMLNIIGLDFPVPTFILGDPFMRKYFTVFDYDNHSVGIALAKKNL
Sequence of Cathepsin D (P07339 65-162 limits assumed): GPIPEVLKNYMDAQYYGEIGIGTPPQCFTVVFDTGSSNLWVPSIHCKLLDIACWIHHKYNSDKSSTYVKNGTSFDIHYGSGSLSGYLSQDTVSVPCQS
Sequence of Cathepsin D (P07339 169-412 limits assumed): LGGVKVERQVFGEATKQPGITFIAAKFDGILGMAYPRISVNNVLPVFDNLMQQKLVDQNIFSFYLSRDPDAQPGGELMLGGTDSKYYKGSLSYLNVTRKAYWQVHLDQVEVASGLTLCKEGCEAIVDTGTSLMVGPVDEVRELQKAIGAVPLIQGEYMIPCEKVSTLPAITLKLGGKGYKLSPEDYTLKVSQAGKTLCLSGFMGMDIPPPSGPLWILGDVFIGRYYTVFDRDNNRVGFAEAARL
Sequence of Plasmepsin II (Plasmodium falciparum) (P46925 125-453 limits assumed): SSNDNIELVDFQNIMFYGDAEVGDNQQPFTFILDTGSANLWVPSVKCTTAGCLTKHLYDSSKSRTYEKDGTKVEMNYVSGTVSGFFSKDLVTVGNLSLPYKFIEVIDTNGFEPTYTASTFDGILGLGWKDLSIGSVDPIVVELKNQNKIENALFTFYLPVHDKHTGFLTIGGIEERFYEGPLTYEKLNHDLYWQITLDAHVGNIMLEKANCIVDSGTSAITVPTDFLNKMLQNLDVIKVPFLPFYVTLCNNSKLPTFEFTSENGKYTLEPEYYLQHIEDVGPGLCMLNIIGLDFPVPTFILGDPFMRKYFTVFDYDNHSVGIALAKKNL

On to `CC(C)C[C@H](NC(=O)[C@H](CC#N)NC(=O)C[C@H](O)[C@H](Cc1ccccc1)NC(=O)[C@@H](NC(=O)c1ccccn1)C(C)C)C(N)=O`, for which the inhibition stood at 76.9% in [1] and 88.2% in data set [3]. Also, the IC50 turned out to be 141 nM on Plasmepsin II [2] and 50 nM against Cathepsin D. Moreover, the inhibition result in data set [4] is “inactive”. The results for the Activity (in [5]; in the data set with CHO [7]) were 88% and “Non-toxic”, respectively. In data set [6], the Ratio IC50 came to 1.4.

Regarding `CC(C)CC(=O)N[C@H](C(=O)N[C@H](C(=O)N[C@@H](CC(C)C)[C@@H](O)CC(=O)N[C@@H](C)C(=O)N[C@@H](CC(C)C)[C@@H](O)CC(=O)O)C(C)C)C(C)C`, the results for the inhibition in data set [1] and in [3] were 97.8% and 82.8%, respectively. Also, the Activity in data set [5] is 85.2%.

Take `C#CCNC(=O)[C@H](Cc1ccccc1)NC(=O)C[C@H](O)[C@H](Cc1ccccc1)NC(=O)[C@@H](NC(=O)c1ccccn1)C(C)C`: the half-maximal inhibitory concentration (IC50) was determined as 9200 nM in the data set with Plasmodium falciparum [8], 22 nM at Plasmepsin II [2] and 50 nM against Cathepsin D. This molecule also returned an inhibition in data set [1] of 76.9%. The inhibition result in data set [3] was “Active”. In addition, in data set [4], the inhibition result is “inactive”. For the same molecule, the Activity in [5] is 36.1%; in the data set on CHO [7], “Non-toxic”. In data set [6], the Ratio IC50 was 10.6.

Regarding `CC(C)C[C@H](NC(=O)[C@H](C)NC(=O)C[C@H](O)[C@H](COCc1ccc(Br)cc1)NC(=O)[C@@H](NC(=O)c1ccccn1)C(C)C)C(N)=O`, in the data set on Plasmodium falciparum [8], the half-inhibitory concentration (IC50) amounted to 5000 nM. Besides, the inhibition constant (Ki) at Plasmepsin II [9] is 0.5 nM.

In the case of `Cc1ccc(-c2ccc(C[C@H](NC[C@H](O)[C@H](Cc3ccccc3)NC(=O)[C@@H](NC(=O)c3ccccn3)C(C)C)C(N)=O)cc2)cc1`, the IC50 in the data set with Plasmodium falciparum [8] amounted to 5000 nM. The EC50 with Plasmodium falciparum [10] came out at 1600 nM.

Take `Cc1cccc(C)c1OCC(=O)N[C@@H](Cc1ccccc1)[C@@H](O)C[C@H](CC(C)C)NC(=O)[C@H](C(C)C)N1CCCNC1=O`: in the data set with Plasmodium falciparum [8], the IC50 stood at 5000 nM. The molecule further gave an inhibitory constant (Ki) on Plasmepsin II [9] of 357 nM. For the same molecule, in data set [11], the Ratio Ki amounted to 10.

Consider `CC(C)C[C@H](NC(=O)[C@H](CCl)NC(=O)C[C@H](O)[C@H](Cc1ccccc1)NC(=O)[C@@H](NC(=O)c1ccccn1)C(C)C)C(N)=O`, for which the Activity result in the data set with CHO [12], in the data set on CHO [13] and with CHO [7] was “Non-toxic” in each case. This molecule gave an inhibition in data set [1] of 76.9%. Also, the half-inhibitory concentration (IC50) at Plasmepsin II [2] was found to be 28 nM; at Cathepsin D, 50 nM. Moreover, the inhibition entry in [3], in [4] and in data set [15] was “Active” throughout. Besides, at Plasmepsin II [14], the Ki worked out at 35.7 nM. In data set [6], the Ratio IC50 worked out at 3.3.

Turning to `CC(C)C[C@H](NC(=O)[C@H](C)NC(=O)C[C@H](O)[C@H](Cc1ccccc1)NC(=O)[C@@H](NC(=O)c1ccccn1)C(C)C)C(N)=O`, the IC50 in the data set on Plasmodium falciparum [8] is 5000 nM. Also, in [16], the Ratio Ki is 38. In addition, the inhibition at 20 µM with Plasmodium falciparum [17] worked out at 54%.

As for `C#CC[C@H](NC(=O)C[C@H](O)[C@H](Cc1ccccc1)NC(=O)[C@@H](NC(=O)c1ccccn1)C(C)C)C(=O)N[C@@H](CC(C)C)C(N)=O`, the half-maximal inhibitory concentration (IC50) in the data set with Plasmodium falciparum [8] amounted to 7700 nM; on Plasmepsin II [2] it was 333 nM; on Cathepsin D, 50 nM. For the same molecule, in data set [1], the inhibition is 76.9%. Moreover, the inhibition result in data set [3], in [4] and in [15] was “Active” throughout. Besides, on Plasmepsin II [14], the inhibition constant Ki stood at 333 nM. Moreover, the Activity entry with CHO [7] is “Non-toxic”.

Values taken from ChEMBL document CHEMBL1157812, “Mechanism-based inhibitors of the aspartyl protease plasmepsin II as potential antimalarial agents” (J Med Chem, 2010).
